Test results published in ChEMBL document CHEMBL3868593, “Chlojaponilactone B from Chloranthus japonicus: Suppression of Inflammatory Responses via Inhibition of the NF-κB Signaling Pathway” (J Nat Prod, 2016).
One block for each compound: values may come before it. Activity calls are given as the source filed them. The calls are words filed in the database; no cut-off is given here.

Columns and labels:
Mus musculus [1] = experiment: Antiinflammatory activity in BALB/c mouse assessed as inhibition of TPA-induced ear edema applied topically pretreated for 30 mins followed by TPA exposure measured after 4 hrs; assay type: functional
In short: (§1)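 Topical dosing of right ear at 2.5, 5 or 10 mg/mL, 30 min before TPA; left ear given acetone only as solvent control; 1% hydrocortisone as positive control. Mice killed 4 h after TPA, 7 mm central punches taken from both ears and weighed; edema rate (%) = [(weight right − weight left)/weight left] × 100%. n = 8 mice per group.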

Mus musculus [2] = experiment: Antiinflammatory activity in TPA-induced ear edema BALB/c mouse model assessed as reduction in inflammatory cell infilteration applied topically pretreated for 30 mins followed by TPA exposure measured after 4 hrs by hematoxylin and eosin staining based light microscopic method; assay type: functional, tissue-based
In short: (§2)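 Right ear pretreated topically (2.5, 5, 10 mg/mL) 30 min before TPA for 4 h; left ear acetone only; 1% hydrocortisone as positive control. Ears fixed in 4% paraformaldehyde, paraffin-embedded, cut at 4 μm, H&E stained; representative area examined qualitatively by light microscopy at 200×; n = 8 mice per group.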

Mus musculus [3] = experiment: Antiinflammatory activity in TPA-induced ear edema BALB/c mouse model assessed as reduction in epidermal hyperplasia applied topically pretreated for 30 mins followed by TPA exposure measured after 4 hrs by hematoxylin and eosin staining based light microscopic method; assay type: functional, tissue-based; in short: as §2
[4] = Antiinflammatory activity in mouse RAW264.7 cells assessed as inhibition of LPS-induced NO production pretreated for 30 mins followed by LPS stimulation for 24 hrs by Griess assay; assay type: functional, cell-based
In short: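 Cells seeded at 5 × 10^4 per well, grown 24 h, pretreated 30 min, then stimulated with 500 ng/mL LPS for 24 h; 0.5% DMSO vehicle in all wells; LPS-only and unstimulated blanks included; L-NIL as positive control. Medium reacted with Griess reagent, absorbance at 540 nm; IC50 reported.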

RAW264.7 [5] = experiment: Inhibition of LPS-induced NF-kappaB (unknown origin) transactivation expressed in mouse RAW264.7 cells at 20 uM pretreated for 30 mins followed by LPS stimulation for 6 hrs by luciferase reporter gene assay; assay type: cell-based; conditions: Homo sapiens
In short: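 RAW 264.7/NF-κB-luc cells (RAW 264.7 stably carrying an NF-κB-driven luciferase reporter), kept in DMEM with 10% FBS, penicillin/streptomycin and 500 μg/mL G418. Seeded at 5 × 10^5 per well for 24 h, then compound for 30 min before LPS 500 ng/mL for 6 h; DMSO 0.5% vehicle, PDTC 20 μM positive control. Firefly luminescence read on lysates; means ± SD of three independent experiments.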

RAW264.7 [6] = experiment: Inhibition of NF-kappaB in mouse RAW264.7 cells assessed as reduction in LPS-induced COX2 expression at 1 to 9 uM pretreated for 30 mins followed by LPS stimulation for 12 hrs by Western blot analysis; assay type: cell-based
In short: (§3)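 Cells 5 × 10^5 per well grown 24 h, serum-starved 12 h, pretreated 30 min, then LPS 500 ng/mL for 12 h. Lysates protein-normalized by BCA, 10% SDS-PAGE, PVDF, anti-iNOS or anti-COX-2 (1:1000) overnight at 4 °C, ECL detection; β-tubulin loading control.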

Mus musculus [7] = experiment: Antiinflammatory activity in BALB/c mouse assessed as inhibition of TPA-induced ear edema at 10 mg/ml applied topically pretreated for 30 mins followed by TPA exposure measured after 4 hrs; assay type: functional; in short: as §1
Mus musculus [8] = experiment: Antiinflammatory activity in TPA-induced ear edema BALB/c mouse model assessed as reduction in inflammatory cell infilteration at 10 mg/ml applied topically pretreated for 30 mins followed by TPA exposure measured after 4 hrs by hematoxylin and eosin staining based light microscopic method; assay type: functional, tissue-based; in short: as §2
RAW264.7 [9] = experiment: Inhibition of NF-kappaB in mouse RAW264.7 cells assessed as reduction in LPS-induced IL-6 level pretreated for 30 mins followed by LPS stimulation for 24 hrs by ELISA; assay type: cell-based
In short: (§4)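 Pretreatment at 0.3, 1, 3 or 9 μM for 30 min, then LPS 500 ng/mL for 24 h; culture supernatant assayed for TNF-α and IL-6 by ELISA kits; means ± SD of three independent experiments.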

RAW264.7 [10] = experiment: Inhibition of NF-kappaB in mouse RAW264.7 cells assessed as reduction in LPS-induced iNOS protein expression pretreated for 30 mins followed by LPS stimulation for 12 hrs by Western blot analysis; assay type: cell-based; in short: as §3
Mus musculus [11] = experiment: Antiinflammatory activity in TPA-induced ear edema BALB/c mouse model assessed as reduction in epidermal hyperplasia at 10 mg/ml applied topically pretreated for 30 mins followed by TPA exposure measured after 4 hrs by hematoxylin and eosin staining based light microscopic method; assay type: functional, tissue-based; in short: as §2
[12] = target: Transcription factor p65 (Mus musculus) (UniProt Q04207); experiment: Inhibition of LPS-induced NF-kappaB p65 subunit translocation into nucleus of mouse RAW264.7 cells at 10 uM pretreated for 30 mins followed by LPS stimulation for 3 hrs by DAPI staining based immunofluorescence assay; assay type: cell-based
Chain of Transcription factor p65 (Mus musculus) (Q04207 whole entry): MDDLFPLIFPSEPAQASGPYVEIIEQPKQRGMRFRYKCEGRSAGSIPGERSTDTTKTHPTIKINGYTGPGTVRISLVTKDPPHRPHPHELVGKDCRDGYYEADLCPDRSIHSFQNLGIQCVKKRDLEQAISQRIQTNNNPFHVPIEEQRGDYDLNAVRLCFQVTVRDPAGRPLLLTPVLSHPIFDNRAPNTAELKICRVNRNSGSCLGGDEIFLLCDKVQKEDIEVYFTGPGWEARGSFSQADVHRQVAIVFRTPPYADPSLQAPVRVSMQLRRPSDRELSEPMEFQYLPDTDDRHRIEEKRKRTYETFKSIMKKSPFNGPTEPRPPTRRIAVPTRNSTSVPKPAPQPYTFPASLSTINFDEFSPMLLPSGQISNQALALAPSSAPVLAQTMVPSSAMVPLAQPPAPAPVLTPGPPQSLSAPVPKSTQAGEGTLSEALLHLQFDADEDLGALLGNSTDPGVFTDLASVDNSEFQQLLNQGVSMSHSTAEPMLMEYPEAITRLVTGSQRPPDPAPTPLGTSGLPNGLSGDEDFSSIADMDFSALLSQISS
In short: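 Cells at 1 × 10^5/mL plated overnight, pretreated 30 min, then LPS 500 ng/mL for 3 h; fixed in 4% formaldehyde, permeabilized with 1% Triton X-100, blocked in 5% BSA, anti-p65 (1:100) overnight at 4 °C, Alexa 594 secondary, DAPI nuclei. High-content imaging; nuclear minus cytoplasmic fluorescence; three independent experiments.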

RAW264.7 [13] = experiment: Inhibition of NF-kappaB in mouse RAW264.7 cells assessed as reduction in LPS-induced TNF-alpha level pretreated for 30 mins followed by LPS stimulation for 24 hrs by ELISA; assay type: cell-based; in short: as §4
RAW264.7 [14] = experiment: Inhibition of LPS-induced NF-kappaB (unknown origin) transactivation expressed in mouse RAW264.7 cells pretreated for 30 mins followed by LPS stimulation for 6 hrs by luciferase reporter gene assay; assay type: cell-based; conditions: Homo sapiens
In short: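 RAW 264.7 line stably carrying NF-κB-driven firefly luciferase, maintained with 500 μg/mL G418; seeded 5 × 10^5 per well, 24 h, pretreated 30 min at 2.5–20 μM, then 500 ng/mL LPS for 6 h; 0.5% DMSO vehicle; 20 μM PDTC positive control. Lysate luminescence read; three independent experiments, means ± SD.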

RAW264.7 [15] = experiment: Inhibition of NF-kappaB in mouse RAW264.7 cells assessed as reduction in LPS-induced degradation of IkappaB-alpha pretreated for 30 mins followed by LPS stimulation for 1 hr by Western blot analysis; assay type: cell-based
In short: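 Serum-starved (12 h) cells pretreated 30 min at 2.5, 5 or 10 μM or 0.5% DMSO, then LPS 500 ng/mL for 1 h; Western blot for IκB-α and phospho-IκB-α (1:1000, 4 °C overnight), ECL, β-tubulin loading control; bands quantified from three independent experiments.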

Compound: C[C@]12CCC(=O)C=C1CC[C@@H]1[C@@H]2[C@@H](O)C[C@@]2(C)[C@H]1CC[C@]2(O)C(=O)CO [HYDROCORTISONE]
inhibition (INH) (Mus musculus [1]): 56.33% | Activity (Mus musculus [2]): Active | Activity (Mus musculus [3]): Active

Compound: CC(=N)NCCCC[C@H](N)C(=O)O [L-NIL]
IC50 [4]: 7.5 µM

Compound: S=C(S)N1CCCC1
inhibition (RAW264.7 [5]): Active

Compound: C=C1[C@H]2C[C@H]2[C@]2(C)C=C3OC(=O)C(C)=C3[C@H](OC(C)=O)[C@@H]12
inhibition (RAW264.7 [6]): Active | inhibition at 10000 µg/mL (Mus musculus [7]): 23.5% | Activity (Mus musculus [8]): Active | inhibition (Mus musculus [1]): Dose-dependent effect | inhibition (RAW264.7 [9]): Dose-dependent effect | inhibition (RAW264.7 [10]): Dose-dependent effect | IC50 [4]: 1.4 µM | Activity (Mus musculus [11]): Active | inhibition [12]: Active | inhibition (RAW264.7 [13]): Dose-dependent effect | inhibition (RAW264.7 [14]): Dose-dependent effect | inhibition (RAW264.7 [15]): Dose-dependent effect

Compound: C=C1[C@H]2C[C@H]2[C@]2(C)C[C@@H]3OC(=O)C(C)=C3C[C@]12O [SARCANDRALACTONE A]
IC50 [4]: > 50 µM

Compound: C=C1[C@H]2C[C@H]2[C@]2(C)C=C3OC(=O)C(C)=C3C[C@@]12O
IC50 [4]: > 50 µM

Compound: CC1=C2CC3=C(CO)[C@H]4C[C@H]4[C@]3(C)C[C@@H]2OC1=O [CHLORAJAPOLIDE C]
IC50 [4]: > 50 µM

Other lines, results leading:

IC50 [4]: 35.4 µM
Compound: C=C1[C@H]2C[C@H]2[C@@]2(C)[C@H]1CC1=C(C)C(=O)O[C@@]1(O)[C@H]2O

IC50 [4]: > 50 µM
Compound: C=C1[C@H]2C[C@H]2[C@]2(C)[C@H](O)[C@@]3(OC)OC(=O)C(C)=C3C[C@@H]12

IC50 [4]: > 50 µM
Compound: C=C1[C@H]2C[C@H]2[C@]2(C)[C@H](O)[C@]3(OC)OC(=O)C(C)=C3C[C@@H]12

IC50 [4]: 33.2 µM
Compound: C=C1[C@H]2C[C@H]2[C@]2(C)C=C3OC(=O)C(C)=C3C[C@@H]12 [CHLORANTHALACTONE A]

IC50 [4]: > 50 µM
Compound: C=C1[C@H]2C[C@H]2[C@]2(C)C[C@@H]3OC(=O)C(C)=C3C[C@@H]12
